SMILES strings stand for the structures. The source made the active and inactive calls. The rule behind the calls is not given here.

In experiment [1] the test system is Felis catus. As to the kind of experiment: Reversal of epinephrine-induced increase in mean arterial blood pressure in cat at 2.5 mg/kg, iv. Format: functional.
In experiment [2] the test system is Felis catus. As to the kind of experiment: Reversal of isoproterenol-induced increase in mean arterial blood pressure in cat assessed as pressor phase at 2.5 mg/kg, iv. Format: functional.
The subject of experiment [3] is Felis catus. Description: Reversal of isoproterenol-induced increase in mean arterial blood pressure in cat assessed as depressor phase at 2.5 mg/kg, iv. Format: functional.
For experiment [4], the target named is Beta-2 adrenergic receptor (Cavia porcellus, UniProt Q8K4Z4). Description: Inhibition of beta2-adrenergic receptor in guinea pig tracheal chain assessed as reversal of isoproterenol-induced effect after 15 mins. Details: species or system Trachea. The note with it: read-out: pA2 (converted).
The target in experiment [5] is Beta-1 adrenergic receptor (Cavia porcellus, UniProt B0FL73). Description: Inhibition of beta1-adrenergic receptor in guinea pig auricle assessed as reversal of isoproterenol-induced effect. The note with it: read-out: pA2 (converted).
The next experiment concerns Heart. Description: Antiarrhythmic activity against guinea pig auricle. Format: functional, tissue-based. Particulars: Cavia porcellus. In short, it runs like this:
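Electrically driven isolated guinea pig auricles (Dawes method).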

The subject of a further experiment is Cavia porcellus. As to the kind of experiment: Anesthetic effect in guinea pig at 0.1 % by intradermal wheal method. Format: functional, organism-based.
The target of experiment [6] is Beta-2 adrenergic receptor (Cavia porcellus) (UniProt Q8K4Z4). Description: Competitive inhibition of beta2-adrenergic receptor in guinea pig tracheal chain assessed as reversal of isoproterenol-induced effect at 3.44 X 10^-8 M to 1.376 X 10^-7 M after 15 mins. An outline of the steps: (§1)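 Isolated guinea pig tracheal chain in Krebs bicarbonate Ringer at 36.5 ± 0.5 °C, gassed with O2 containing 5% CO2. Tone raised with acetylcholine, then cumulative isoproterenol (1×10^-5 to 1×10^-4 M) given after 15-min antagonist exposure. pA2 by linear extrapolation; mean ± SE, n experiments.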

The target is the same in experiment [7]. As to the kind of experiment: Inhibition of beta2-adrenergic receptor in guinea pig tracheal chain assessed as reversal of isoproterenol-induced effect at 3.44 X 10^-8 M to 1.376 X 10^-7 M incubated for 15 mins followed by compound washout measured after 30 to 60 mins. Particulars: Trachea.
The subject of a further experiment is Ileum. As to the kind of experiment: Cholinolytic activity in guinea pig ileum at 2.94 X 10^-7 M to 1.176 X 10^-6 M in presence of acetylcholine. The class given is functional, tissue-based. Particulars: Cavia porcellus. An outline of the steps: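 Isolated guinea pig ileum in oxygenated Tyrode solution at 36.5 ± 0.5 °C. Acetylcholine used as spasmogen; antagonism of contraction by test agent assessed.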

In experiment [8] the target is Beta-2 adrenergic receptor (Cavia porcellus) (UniProt Q8K4Z4). Description: Inhibition of beta2-adrenergic receptor in guinea pig tracheal chain assessed as reversal of isoproterenol-induced effect at 5.868 X 10^-7 M to […] incubated for 15 mins followed by compound washout measured after 30 to 60 mins. The note with it: Trachea.
The test system of another experiment is Trachea. Description: Cholinolytic activity in guinea pig trachea at 2.94 X 10^-7 M to 1.176 X 10^-6 M in presence of acetylcholine. The class given is functional, tissue-based. Particulars: Cavia porcellus. An outline of the steps: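 Guinea pig tracheal chain in Krebs bicarbonate Ringer at 36.5 ± 0.5 °C, gassed with O2/5% CO2. Acetylcholine responses examined in presence of test agent.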

Experiment [9] addresses Beta-2 adrenergic receptor (Cavia porcellus) (UniProt Q8K4Z4). Description: Competitive inhibition of beta2-adrenergic receptor in guinea pig tracheal chain assessed as reversal of isoproterenol-induced effect at 5.868 X 10^-7 M to […] after 15 mins. An outline of the steps:
as §1

For experiment [10] the target is unchanged. As to the kind of experiment: Inhibition of beta2-adrenergic receptor in guinea pig tracheal chain assessed as reversal of isoproterenol-induced effect at 1.376 X 10^-7 M to 2.752 X 10^-7 M incubated for 15 mins followed by compound washout measured after 30 to 60 mins. The note with it: Trachea.
For experiment [11] the target is unchanged. As to the kind of experiment: Competitive inhibition of beta2-adrenergic receptor in guinea pig tracheal chain assessed as reversal of isoproterenol-induced effect at 1.376 X 10^-7 M to 2.752 X 10^-7 M after 15 mins. In short, it runs like this: as §1
For experiment [12] the target is unchanged. Description: Competitive inhibition of beta2-adrenergic receptor in guinea pig tracheal chain assessed as reversal of isoproterenol-induced effect at 5.36 X 10^-9 M to 8.576 X 10^-8 M after 15 mins. An outline of the steps: as §1
Experiment [13] has the same target. Description: Inhibition of beta2-adrenergic receptor in guinea pig tracheal chain assessed as reversal of isoproterenol-induced effect at 5.36 X 10^-9 M to 8.576 X 10^-8 M incubated for 15 mins followed by compound washout measured after 30 to 60 mins. Particulars: Trachea.

Sequence of Beta-2 adrenergic receptor (Q8K4Z4 whole entry): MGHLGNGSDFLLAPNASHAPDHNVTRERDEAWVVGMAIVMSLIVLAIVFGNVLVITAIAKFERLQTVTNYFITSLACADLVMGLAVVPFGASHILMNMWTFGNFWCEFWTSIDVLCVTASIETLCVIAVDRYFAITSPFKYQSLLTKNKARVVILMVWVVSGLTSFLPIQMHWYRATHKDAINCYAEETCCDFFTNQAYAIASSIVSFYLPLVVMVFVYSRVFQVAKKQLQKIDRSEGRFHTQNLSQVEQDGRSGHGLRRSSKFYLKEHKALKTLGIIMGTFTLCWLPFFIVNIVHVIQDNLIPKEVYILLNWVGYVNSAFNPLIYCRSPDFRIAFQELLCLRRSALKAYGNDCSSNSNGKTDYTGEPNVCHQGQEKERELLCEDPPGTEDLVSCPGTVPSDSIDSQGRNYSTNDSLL
Sequence of Beta-2 adrenergic receptor (Cavia porcellus) (Q8K4Z4 whole entry, looked up): as the sequence (Q8K4Z4 whole entry) above
Sequence of Beta-1 adrenergic receptor (B0FL73 whole entry): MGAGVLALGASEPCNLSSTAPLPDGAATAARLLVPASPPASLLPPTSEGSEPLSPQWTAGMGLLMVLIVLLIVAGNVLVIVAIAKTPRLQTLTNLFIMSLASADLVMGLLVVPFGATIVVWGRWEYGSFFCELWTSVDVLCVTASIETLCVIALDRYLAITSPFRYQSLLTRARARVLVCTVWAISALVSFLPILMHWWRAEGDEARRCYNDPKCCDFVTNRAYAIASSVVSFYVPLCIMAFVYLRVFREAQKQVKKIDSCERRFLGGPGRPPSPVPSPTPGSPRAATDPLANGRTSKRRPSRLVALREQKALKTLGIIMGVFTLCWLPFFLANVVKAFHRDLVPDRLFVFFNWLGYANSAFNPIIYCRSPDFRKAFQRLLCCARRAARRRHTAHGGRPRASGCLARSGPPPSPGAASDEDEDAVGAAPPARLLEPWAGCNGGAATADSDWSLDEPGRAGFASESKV

In the case of `CC1(C)NC1C(O)c1ccccc1` (stereo in doubt; 1a) [listing 1 of 2 here], the Activity in the experiment on Felis catus [1] (2.5 mg/kg) is listed as 0%; with Felis catus [2] (2.5 mg/kg), 20%; with Felis catus [3] (2.5 mg/kg), -10%. The Kb in experiment [4] is 0.0619 µM; in [5], 43.2 µM.

On to `CCN(CC)CCOC(=O)c1ccc(N)cc1`, for which the result in the experiment with Heart and in the experiment on Cavia porcellus was inactive.

On to `CC(C)NCC(O)COc1cccc2ccccc12` (stereo not drawn) [PROPRANOLOL], for which the Activity is on record as 45% in the experiment on Felis catus [1] and -100% in the experiment on Felis catus [3]. Also, in the experiment on Heart, the outcome was inactive.

As to `CC1(C)NC1C(O)c1ccccc1` (stereo in doubt; 1b) [listing 1 of 2 here], the inhibition result in [6] was “Active”. In addition, the result in the experiment with Heart and with Cavia porcellus was inactive. Further, the inhibition result in experiment [7] is “inactive”.

`CC1(C)NC1C(O)c1ccc(Cl)c(Cl)c1` (stereo not drawn): the Activity with Felis catus [1] is recorded as 0%; in the experiment with Felis catus [2], -16%; with Felis catus [3], 0%. Further, the result in the experiment on Ileum, in the experiment on Trachea, with Heart and with Cavia porcellus was Active. Also, the inhibition entry in experiment [8] and in experiment [9] was “inactive” each time. Moreover, the Kb in [4] was 0.398 µM; in experiment [5], 17.4 µM.

With `CC1(C)NC1C(O)c1ccccc1` (stereo in doubt; 1a) [listing 2 of 2 here], in experiment [10], the inhibition entry was “inactive”. For the same molecule, the result in the experiment with Heart and with Cavia porcellus was inactive. Besides, the inhibition entry in [11] was “Active”.

As to `CC1(C)NC1C(O)c1ccc2ccccc2c1` (stereo not drawn), the Activity in the experiment with Felis catus [1] is reported as 62%; with Felis catus [2], 0%; in the experiment with Felis catus [3] it was -33%. In addition, in experiment [12], the inhibition result is “Active”. Besides, the inhibition entry in experiment [13] is “inactive”. The outcome in the experiment on Heart and with Cavia porcellus was inactive. The Kb was 0.00304 µM in experiment [4] and 344 µM in experiment [5].

On to `CC1(C)NC1C(O)c1ccccc1` (stereo in doubt; 1b) [listing 2 of 2 here], for which the Activity with Felis catus [1] (2.5 mg/kg) amounted to 11.1%; with Felis catus [2] (2.5 mg/kg), 0%; with Felis catus [3] (2.5 mg/kg), 0%. Further, the results for the Kb in experiment [4] and in [5] were 0.0644 µM and 344 µM, respectively.

These data come from ChEMBL document CHEMBL3243943, “Adrenoceptor blocking agents. 2. 2-(alpha-Hydroxyarylmethyl)-3,3-dimethylaziridines, a new class of selective beta2-adrenoceptor antagonists” (J Med Chem, 1978).
